Entries after “also recorded” stand apart in the source; their conditions may differ. Read-outs that look alike come from different tables or passages of the source.
Assays:
[1] = biological target: InsP3-gated Ca channel tetrameric complex; test: Mathematical model of the tetrameric InsP3-gated channel complex; settings: read-out: Model dissociation constant, InsP3 low affinity site (J); 22°C
In short: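 Tetramer model: each subunit has a medium-affinity InsP3 site, a low-affinity InsP3 site and a Ca site, giving 125 states. Assumes mass-action binding, diffusion-limited on-rates and identical subunits, solved at equilibrium. Low-affinity occupancy defines the active state, with open/closed transitions. Unknown parameters found by quasi-Newton iterative fitting to single-channel open probability and Ca-dependent binding data at 22°C; open-time histograms add constraints.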

[2] = biological target: T1, type 1 InsP3-gated Ca channel (Canis lupus familiaris, UniProt A0A8I3NKB2); settings: cited from earlier work
intracellular Ca = settings: 100 μM; ref Wakui et al., 1989; Petersen et al., 1991; cited from earlier work
[3] = system: cerebellar Purkinje cells; settings: flash photolysis; ref Khodakhah and Ogden, 1995; cited from earlier work
[4] = biological target: T1, type 1 InsP3-gated Ca channel; test: InsP3-gated channel activity in planar lipid bilayer; format: biochemical, canine
In short: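 Canine cerebellar microsomes fused into PE:PS (3:1) bilayers in decane. Cytosolic side: 500 μM Na-ATP, 500 μM EGTA, 110 mM Tris, 250 mM HEPES, pH 7.35, with CaCl2 to set free Ca, verified by BTC fluorescence. Luminal side: 53 mM Ba(OH)2 as carrier, 250 mM HEPES. InsP3 added to start activity. Held at 0 mV; filtered 1 kHz, digitized 5 kHz; open-time histograms compiled.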

[5] = biological target: T2, type 1 InsP3 receptor (cerebellar membranes) (Canis lupus familiaris, UniProt A0A8I3NKB2); test: InsP3 binding to cerebellar microsomes; design: species or system canine
T2 sequence (A0A8I3NKB2 1-2757): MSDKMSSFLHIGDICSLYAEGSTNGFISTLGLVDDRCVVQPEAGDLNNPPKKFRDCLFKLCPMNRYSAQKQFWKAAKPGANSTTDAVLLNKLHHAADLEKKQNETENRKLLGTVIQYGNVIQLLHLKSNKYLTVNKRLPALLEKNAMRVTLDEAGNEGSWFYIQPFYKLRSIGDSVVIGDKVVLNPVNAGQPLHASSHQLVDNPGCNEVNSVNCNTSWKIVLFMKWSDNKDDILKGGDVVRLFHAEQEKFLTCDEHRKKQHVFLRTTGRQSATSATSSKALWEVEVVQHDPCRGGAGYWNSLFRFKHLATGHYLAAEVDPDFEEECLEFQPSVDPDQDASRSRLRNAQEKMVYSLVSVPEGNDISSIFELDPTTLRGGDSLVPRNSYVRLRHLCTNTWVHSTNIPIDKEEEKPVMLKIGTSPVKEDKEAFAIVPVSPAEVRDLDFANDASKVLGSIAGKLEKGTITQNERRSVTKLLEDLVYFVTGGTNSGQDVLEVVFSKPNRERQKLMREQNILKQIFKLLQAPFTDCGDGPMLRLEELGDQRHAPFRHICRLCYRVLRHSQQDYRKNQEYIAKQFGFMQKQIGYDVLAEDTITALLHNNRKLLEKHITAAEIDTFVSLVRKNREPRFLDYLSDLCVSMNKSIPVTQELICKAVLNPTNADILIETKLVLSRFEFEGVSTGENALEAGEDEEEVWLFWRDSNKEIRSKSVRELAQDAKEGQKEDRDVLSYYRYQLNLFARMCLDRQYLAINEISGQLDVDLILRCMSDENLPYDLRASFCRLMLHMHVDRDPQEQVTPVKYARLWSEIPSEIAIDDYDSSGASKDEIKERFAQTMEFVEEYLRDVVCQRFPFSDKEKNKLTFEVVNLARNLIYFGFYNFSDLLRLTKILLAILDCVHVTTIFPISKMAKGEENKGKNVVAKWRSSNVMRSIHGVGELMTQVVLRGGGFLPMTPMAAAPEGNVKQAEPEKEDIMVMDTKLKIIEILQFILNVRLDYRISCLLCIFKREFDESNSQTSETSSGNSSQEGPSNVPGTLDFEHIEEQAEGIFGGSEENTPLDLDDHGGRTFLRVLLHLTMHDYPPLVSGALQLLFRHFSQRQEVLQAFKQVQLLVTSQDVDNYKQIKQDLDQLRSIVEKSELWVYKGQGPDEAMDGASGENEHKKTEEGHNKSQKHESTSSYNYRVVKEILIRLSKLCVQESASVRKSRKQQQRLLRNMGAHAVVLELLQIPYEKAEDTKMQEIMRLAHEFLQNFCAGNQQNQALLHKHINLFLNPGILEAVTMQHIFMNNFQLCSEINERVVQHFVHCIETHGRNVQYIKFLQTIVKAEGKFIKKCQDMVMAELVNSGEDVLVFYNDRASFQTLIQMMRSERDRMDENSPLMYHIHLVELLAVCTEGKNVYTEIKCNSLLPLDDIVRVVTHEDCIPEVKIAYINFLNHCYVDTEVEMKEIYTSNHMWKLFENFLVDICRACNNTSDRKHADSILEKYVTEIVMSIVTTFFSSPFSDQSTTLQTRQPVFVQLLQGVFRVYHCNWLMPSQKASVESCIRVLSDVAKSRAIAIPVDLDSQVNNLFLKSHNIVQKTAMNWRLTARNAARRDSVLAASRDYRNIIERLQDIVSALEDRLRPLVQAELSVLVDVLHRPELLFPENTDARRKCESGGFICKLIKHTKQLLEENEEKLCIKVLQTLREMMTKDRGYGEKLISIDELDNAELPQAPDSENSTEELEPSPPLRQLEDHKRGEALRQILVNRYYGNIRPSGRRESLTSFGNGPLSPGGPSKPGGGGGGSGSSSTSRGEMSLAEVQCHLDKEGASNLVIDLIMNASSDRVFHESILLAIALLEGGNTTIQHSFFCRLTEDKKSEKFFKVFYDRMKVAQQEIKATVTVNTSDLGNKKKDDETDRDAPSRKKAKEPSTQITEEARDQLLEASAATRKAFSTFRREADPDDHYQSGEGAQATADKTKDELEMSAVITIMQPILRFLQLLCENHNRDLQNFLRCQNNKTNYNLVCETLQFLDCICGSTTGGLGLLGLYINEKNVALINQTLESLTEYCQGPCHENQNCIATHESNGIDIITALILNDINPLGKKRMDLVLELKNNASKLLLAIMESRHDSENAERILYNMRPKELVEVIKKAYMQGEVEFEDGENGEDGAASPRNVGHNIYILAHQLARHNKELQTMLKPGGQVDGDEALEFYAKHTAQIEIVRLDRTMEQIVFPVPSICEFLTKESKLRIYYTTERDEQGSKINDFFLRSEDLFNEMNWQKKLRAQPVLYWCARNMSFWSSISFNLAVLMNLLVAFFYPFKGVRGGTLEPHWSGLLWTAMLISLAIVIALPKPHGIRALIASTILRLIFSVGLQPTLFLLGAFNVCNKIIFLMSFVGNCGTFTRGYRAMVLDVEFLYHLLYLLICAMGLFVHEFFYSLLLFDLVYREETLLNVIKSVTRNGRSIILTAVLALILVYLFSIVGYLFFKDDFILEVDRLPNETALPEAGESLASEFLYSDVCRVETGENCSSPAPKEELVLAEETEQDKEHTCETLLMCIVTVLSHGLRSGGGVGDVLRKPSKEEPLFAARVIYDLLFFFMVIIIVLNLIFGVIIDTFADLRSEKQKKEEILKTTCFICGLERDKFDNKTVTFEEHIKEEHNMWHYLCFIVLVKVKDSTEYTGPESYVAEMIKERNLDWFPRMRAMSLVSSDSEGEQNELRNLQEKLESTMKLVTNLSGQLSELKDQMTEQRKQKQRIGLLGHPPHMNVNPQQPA
In short: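 Canine cerebellar microsomes prepared with protease inhibitors. Membranes added, incubated 8 min at 0° or 22°C, then pelleted at 40,000 g for 10 min for scintillation counting. Nonspecific binding measured with 40–160 μM unlabeled InsP3. Two-site Scatchard fit; 3–5 repeats, separate preparations.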

[6] = biological target: T2, type 1 InsP3 receptor (cerebellar membranes); settings: ref Kaftan et al., 1997; cited from earlier work

What does the source list for `O=P(O)(O)O[C@@H]1[C@H](O)[C@H](O)[C@@H](OP(=O)(O)O)[C@H](OP(=O)(O)O)[C@H]1O` [InsP3, inositol 1,4,5-trisphosphate]?
Kd [1]: 10000 nM; Effect of high InsP3 on Ca-dependent inhibition of channel activity ([2]; 180 μM InsP3, ref Kaftan et al., 1997): overcame the Ca-dependent inhibition of channel activity; Hill coefficient from single channel activity determinations ([2]; ref Watras et al., 1991): 1.0; Effect on intracellular Ca (intracellular Ca): sustained elevation of intracellular Ca; Intracellular InsP3 needed to induce Ca release [3]: at least 9 μM; Channel open time constant, fast component ([4]; 0.01 μM Ca, 2 μM InsP3): 1.8 ms; Channel open time constant, slow component ([4]; 0.01 μM Ca, 2 μM InsP3): 9.3 ms; Channel open time constant, fast component ([4]; 0.1 μM Ca): 0.6 ms; Channel open time constant, slow component ([4]; 0.1 μM Ca): 4.7 ms; Q10 of temperature-dependent change in InsP3 binding affinity ([5]; 0° vs 22°C, cerebellar membranes): 2.3; Difference between medium and low affinity site dissociation constants ([5]; 22°C (0.3 vs ∼10 μM)): 30 ×; Difference in dissociation constants between medium and low affinity sites ([5]; 37°C (1 vs. 10 μM), predicted): 10 fold; Kd ([5]; read-out: Kd for InsP3 binding at high Ca, 22°C, 50 μM free Ca): 1780 nM; Kd ([5]; read-out: Kd of InsP3 binding, medium affinity site, 22°C): 312 nM

Which “Effect on Ca-dependent inhibition of InsP3 binding” value ([5]; 100 μM free barium, data not shown) does the source give for `[Ba+2]` [barium] here?
The value was “did not alter”.

For `O=P(O)(O)OC1[C@H](O)[C@H](OP(=O)(O)O)C(OP(=O)(O)O)[C@H](OP(=O)(O)O)[C@H]1O` (stereo partly shown) [1,3,4,5-InsP4], which “Specificity of low affinity site for 1,4,5-InsP3 versus 1,3,4,5-InsP4” value [6] is on record?
Its value is “low level of specificity”.

Which “Inhibition of channel activity by Ca” value ([2]; 5 μM Ca, 2 μM InsP3, ref Bezprozvanny et al., 1991) does the source give for `[Ca+2]` [Ca, calcium] here?
Its value is “near complete inhibition”.

And the “Effect of Ca on maximal number of InsP3 binding sites” value ([5]; 0° and 22°C)?
Its value is “did not influence the maximal number of binding sites; also recorded: no evidence for an effect”.

What about the “Hill coefficient of Ca-dependent inhibition of InsP3 binding” value ([5]; 0°C) of the same compound?
The value was 1.5.

And the “Ca-dependent increase in Kd of InsP3 binding” value ([5]; 0°C, Ca 0.0004 to 10 μM, medium affinity site)?
The value was ~3.5 fold.

What about the “Decrease of InsP3 binding by Ca” value ([5]; 0°C, Ca increased from 0 to 100 μM, 10 nM InsP3) of the same compound?
The value was 66%.

What about the “Hill coefficient of Ca-dependent inhibition of InsP3 binding” value ([5]; 22°C) of the same compound?
Its value is 2.8.

And the “Reduction of InsP3 binding by Ca” value ([5]; 22°C, 170 nM InsP3, Ca 0.1 to 10 μM)?
The value was 55%.

Which “Reversal of Ca-dependent inhibition of InsP3 binding by Ca chelation” value ([5]; EGTA added after Ca) does the source give for `O=C(O)CN(CCOCCOCCN(CC(=O)O)CC(=O)O)CC(=O)O` [EGTA] here?
Its value is “fully reversible; also recorded: completely reversed; also recorded: completely reversible”.

With `O=P(O)(S)O[C@@H]1[C@@H](O)[C@H](OP(O)(O)=S)[C@@H](OP(O)(O)=S)[C@H](O)[C@@H]1O` (stereo partly shown) [InsPS3] as the compound, how does the “Effect on intracellular Ca” value (intracellular Ca) read?
The value was “sustained elevation of intracellular Ca”.

Source: publication PMC2225610 (The Journal of General Physiology, 1999)
